Source: ChEMBL document CHEMBL4321808, “Heteroaryl Phosphonates as Noncovalent Inhibitors of Both Serine- and Metallocarbapenemases” (J Med Chem, 2019)
Converted amounts (≈) assume the structure as drawn.

Tests used:
[1] = system: Escherichia coli; experiment: Inhibition of NDM-1 in Escherichia coli 5980 assessed as potentiation of ceftazidime-induced antimicrobial activity by measuring ceftazidime MIC incubated for 18 to 20 hrs by CLSI based method
Summary of the method: (§1)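 CLSI broth microdilution in MHBII. Avibactam fixed at 4 µg/mL with ceftazidime at 64–0.006 µg/mL. Inoculum about 5×10^5 CFU per well, incubated at 35 °C for 18–20 h. Ceftazidime MIC read as absence of visible growth.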

[2] = system: Klebsiella pneumoniae; experiment: Inhibition of KPC2 in Klebsiella pneumoniae 4683 assessed as potentiation of ceftazidime-induced antimicrobial activity by measuring ceftazidime MIC incubated for 18 to 20 hrs by CLSI based method; summary of the method: as §1
[3] = target: Metallo-beta-lactamase type 2 (Klebsiella pneumoniae) (UniProt C7C422); experiment: Inhibition of NDM-1 in Klebsiella pneumoniae 5979 assessed as potentiation of ceftazidime-induced antimicrobial activity by measuring ceftazidime MIC incubated for 18 to 20 hrs by CLSI based method; summary of the method: as §1
Chain of Metallo-beta-lactamase type 2 (Klebsiella pneumoniae) (C7C422 whole entry): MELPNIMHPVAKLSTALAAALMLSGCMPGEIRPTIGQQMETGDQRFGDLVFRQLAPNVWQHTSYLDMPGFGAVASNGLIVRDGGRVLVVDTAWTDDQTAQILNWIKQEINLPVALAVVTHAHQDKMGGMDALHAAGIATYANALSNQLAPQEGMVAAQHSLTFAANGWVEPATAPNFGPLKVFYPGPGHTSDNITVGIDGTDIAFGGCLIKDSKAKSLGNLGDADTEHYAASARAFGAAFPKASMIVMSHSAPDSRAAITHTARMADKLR

[4] = system: Enterobacter cloacae; experiment: Inhibition of NDM-1 in Enterobacter cloacae 5981 assessed as potentiation of ceftazidime-induced antimicrobial activity by measuring ceftazidime MIC incubated for 18 to 20 hrs by CLSI based method; summary of the method: as §1
[5] = target: Beta-lactamase VIM-2 (Pseudomonas aeruginosa) (UniProt Q9K2N0); experiment: Inhibition of VIM-2 in Pseudomonas aeruginosa 4698 assessed as potentiation of ceftazidime-induced antimicrobial activity by measuring ceftazidime MIC incubated for 18 to 20 hrs by CLSI based method; summary of the method: as §1
[6] = Inhibition of N-terminal 6x-His/Sumo-tagged NDM-1 (29 to 270 residues) (unknown origin) expressed in Escherichia coli BL21 (DE3) assessed as reduction in nitrocefin hydrolysis by spectrophotometry; set-up: species or system Bacteria
Summary of the method: (§2)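 Metallo-enzyme assay in 50 mM HEPES pH 7.2 with 50 µM zinc sulfate, 0.01% Triton X-100 and 20 µg/mL BSA, 37 °C. NDM-1 was construct 1 with the His/SUMO tag cleaved, at 2 nM; VIM-2 had its His tag TEV-cleaved, at 0.5 nM.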

[7] = Inhibition of N-terminal 6x-His-tagged VIM-2 (unknown origin) expressed in Escherichia coli Rosetta 2 (DE3) assessed as reduction in nitrocefin hydrolysis by spectrophotometry; set-up: species or system Bacteria
Summary of the method: as §2, with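 “nM. Nitrocefin hydrolysis read at 486 nm; IC50 from sigmoidal fit, Ki by Cheng-Prusoff; mostly duplicate.” for “nM.”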

[8] = Permeability in MDCK-MDR1 cells assessed as drug recovery; format: ADME, cell-based, Canis lupus familiaris; conditions: dog
[9] = system: Escherichia coli; experiment: Antimicrobial activity against Escherichia coli 5980 expressing NDM1 assessed as inhibition of microbial growth incubated for 18 to 20 hrs by CLSI based method; format: organism-based
Summary of the method: (§3)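 CLSI broth microdilution in MHBII. Compound tested alone in serial two-fold dilutions, 128–0.12 µg/mL. Inoculum was set to 0.5 McFarland and diluted to about 5×10^5 CFU per well. Plates incubated at 35 °C for 18–20 h. MIC read as the lowest concentration with no visible growth; an un-inoculated plate served as solubility control.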

[10] = system: Klebsiella pneumoniae; experiment: Antimicrobial activity against Klebsiella pneumoniae 4683 expressing KPC2 assessed as inhibition of microbial growth incubated for 18 to 20 hrs by CLSI based method; format: organism-based; summary of the method: as §3
[11] = system: Klebsiella pneumoniae; experiment: Antimicrobial activity against Klebsiella pneumoniae 5979 expressing NDM1 assessed as inhibition of microbial growth incubated for 18 to 20 hrs by CLSI based method; format: organism-based; summary of the method: as §3
[12] = system: Enterobacter cloacae; experiment: Antimicrobial activity against Enterobacter cloacae 5981 expressing NDM1 assessed as inhibition of microbial growth incubated for 18 to 20 hrs by CLSI based method; format: functional; summary of the method: as §3
[13] = system: Pseudomonas aeruginosa; experiment: Antimicrobial activity against Pseudomonas aeruginosa 4698 expressing VIM2 assessed as inhibition of microbial growth incubated for 18 to 20 hrs by CLSI based method; format: organism-based; summary of the method: as §3
[14] = system: Escherichia coli; experiment: Inhibition of NDM-1 in Escherichia coli 5980 assessed as potentiation of imipenem-induced antimicrobial activity by measuring imipenem MIC incubated for 18 to 20 hrs by CLSI based method (reference value: 8 ug/ml)
Summary of the method: (§4)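 CLSI broth microdilution in MHBII. […] Inoculum about 5×10^5 CFU per well, incubated at 35 °C for 18–20 h. Imipenem MIC read as absence of visible growth.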

[15] = target: Metallo-beta-lactamase type 2 (Klebsiella pneumoniae) (UniProt C7C422); experiment: Inhibition of NDM-1 in Klebsiella pneumoniae 5979 assessed as potentiation of imipenem-induced antimicrobial activity by measuring imipenem MIC incubated for 18 to 20 hrs by CLSI based method (reference value: <[…] ug/ml)
[16] = system: Enterobacter cloacae; experiment: Inhibition of NDM-1 in Enterobacter cloacae 5981 assessed as potentiation of imipenem-induced antimicrobial activity by measuring imipenem MIC incubated for 18 to 20 hrs by CLSI based method (reference value: 2 ug/ml); summary of the method: as §4
[17] = target: Beta-lactamase VIM-2 (Pseudomonas aeruginosa) (UniProt Q9K2N0); conditions: 4698
[18] = Inhibition of N-terminal 6x-His-tagged Klebsiella pneumoniae KPC2 (25 to 293 residues) assessed as reduction in nitrocefin hydrolysis by spectrophotometry
Summary of the method: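 Purified recombinant KPC-2 at 1 nM in 100 mM Tris-HCl pH 7.0 with 0.01% Triton X-100, 37 °C, reaction started by enzyme. IC50 from sigmoidal fit; Ki by Cheng-Prusoff using the nitrocefin Km. Run in duplicate, or once or in triplicate for some compounds.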

[19] = Kinetic solubility in pH 7.4 PBS; format: physicochemical; conditions: buffer
[20] = system: Klebsiella pneumoniae; conditions: 4683

| SMILES | Ki [7] | Ki ([6]; read-out: Ki) | MIC [9] | MIC [10] | MIC [11] | MIC [12] | MIC [13] | MIC [14] | MIC [15] | MIC [16] | also measured |
| --- | --- | --- | --- | --- | --- | --- | --- | --- | --- | --- | --- |
| NC(=O)[C@@H]1CC[C@@H]2CN1C(=O)N2OS(=O)(=O)O | – | – | – | – | – | – | – | – | – | – | MIC [1]: 4 µg/mL; MIC [2]: 4 µg/mL; MIC [3]: 4 µg/mL; MIC [4]: 4 µg/mL; MIC [5]: 4 µg/mL |
| O=c1cc(CP(=O)(O)O)c2c(F)cc(F)cc2o1 | 3300 nM | – | – | – | – | – | – | – | – | – | Ki [6]: Not Active |
| C[C@H]1O[C@@H](O[C@H]2[C@@H](O)C[C@H](O[C@H]3[C@@H](O)C[C@H](O[C@H]4CC[C@@]5(C)[C@H](CC[C@@H]6[C@@H]5C[C@@H](O)[C@]5(C)[C@@H](C7=CC(=O)OC7)CC[C@]65O)C4)O[C@@H]3C)O[C@@H]2C)C[C@H](O)[C@@H]1O [DIGOXIN] | – | – | – | – | – | – | – | – | – | – | Drug recovery [8]: 105% |
| COc1ccc2c(CP(=O)(O)O)cc(=O)oc2c1 | 2100 nM | 124 µM | – | – | – | – | – | – | – | – | – |
| Cc1cc(Br)c2c(CP(=O)(O)O)cc(=O)oc2c1 | 1200 nM | 34.2 µM | > 128 µg/mL | > 128 µg/mL | > 128 µg/mL | > 128 µg/mL | > 128 µg/mL | 2 µg/mL | 32 µg/mL | 2 µg/mL | – |
| O=c1cc(CP(=O)(O)O)c2ccccc2[nH]1 | 6400 nM | 190 µM | > 128 µg/mL | > 128 µg/mL | > 128 µg/mL | > 128 µg/mL | > 128 µg/mL | 2 µg/mL | 32 µg/mL | 2 µg/mL | MIC [17]: > 64 µg/mL |
| Cc1cc(C)c2c(CP(=O)(O)O)cc(=O)[nH]c2c1 | 3400 nM | 56.2 µM | > 128 µg/mL | > 128 µg/mL | > 128 µg/mL | > 128 µg/mL | > 128 µg/mL | 2 µg/mL | 64 µg/mL | 2 µg/mL | Ki [18]: 2200 nM; Kinetic_solubility [19]: 193 µM; MIC [20]: 1 µg/mL (≈ 3.74 µM); MIC [17]: > 64 µg/mL |
| Cc1cc(C)c2c(CP(=O)(O)O)cc(=O)oc2c1 | 820 nM | 33.8 µM | – | – | – | – | – | – | – | – | – |
